Assay outcomes from PubChem.
Autophagy mod: autophagy modulators in MEF cells, primary screen, imaging, high-content, MEF GFP-LC3 | MEF GFP-LC3 puncta imaging; test concentration mostly 10 µM | calls only at 10 µM (by protocol) | actives 0.98% (n = 190,000);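 active = percentage of spot-positive cells more than 3 SD above its plate mean, without a fluorescence outlier flag or 80% toxicity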
b-catenin transl: modulators of beta-catenin nuclear translocation, primary screen, imaging, HeLa cells, immunofluorescence, high-content; nuclear translocation activity, % at 5 µM; actives 0.3% (n = 190,000); AID 1665, 2009;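 active = nuclear translocation activity above 50% at 5 µM, with a well cell count of 50 or more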;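 also: per-cell ratio of nuclear to cytoplasmic median beta-catenin stain intensity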
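System: Human HeLa cells, endogenous beta-catenin | Compound dosing: 5 µM primary, 0.02–20 µM confirmation | Timing: 24 h compound exposure at 37°C, 5% CO2 | Measured by: Fluorescence imaging of beta-catenin antibody stain plus DAPI | Read-out basis: % activation of per-cell nuclear versus cytoplasmic median beta-catenin signal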
Tb hexokinase: Trypanosoma brucei hexokinase 1 inhibitors, primary screen, biochemical, G6PDH-coupled NADH absorbance, MLSCN library | actives 0.11% (n = 220,000) | inhibition, % at 10 µM | recombinant TbHK1, G6PDH-coupled NADH A340 | hexokinase 1 [Trypanosoma brucei];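 active = inhibition of 50% or more in the single-dose primary screen; inactive = inhibition below 50%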
Ins promoter up: insulin promoter activators in MIN6 cells, imaging, high-content screening, mouse beta cells | MIN6 insulin promoter-GFP reporter; stronger effect = higher value | z-score at 5 µM | actives 0.3% (n = 190,000);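 active = z-score above 3 at 5 µM with at least 500 cells counted in the well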
MT stabilizer: microtubule stabilizers in HeLa cells, primary screen, imaging, high-content imaging; HeLa tubulin immunostaining HCS, 24 h; share of cells brighter than vehicle mean+2SD; % tubulin-high responders, % at 10 µM; actives 0.83% (n = 200,000);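 active = plate Z-score above 3 for both tubulin-high and condensed-nucleus cell shares, with cell loss under 80%, at 10 µM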;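 also: anti alpha tubulin signal scored within the nucleus-defined area of each cell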
A number is an active result. Rows were chosen to be rich in hits. Some 1.9% of all compounds tested hit in one or more screens of this group.

For COc1ccc(OC)c(NS(=O)(=O)c2ccc(Br)s2)c1 the results were Autophagy mod inactive, b-catenin transl inactive, Tb hexokinase inactive, Ins promoter up inactive and MT stabilizer 9.6.
For Cc1onc(-c2ccccc2Cl)c1C(=O)N1CCN(c2ccccc2)CC1 the results were Autophagy mod inactive, b-catenin transl inactive, Tb hexokinase inactive, Ins promoter up inactive and MT stabilizer inactive.
`Fc1ccc(CSc2ccc3nnc(-c4cccnc4)n3n2)cc1` gave Autophagy mod inactive, b-catenin transl inactive, Tb hexokinase inactive, Ins promoter up inactive and MT stabilizer inactive.
For COc1ccc(-c2[nH]n(-c3ccc([N+](=O)[O-])cc3)c(=O)c2C=NCc2ccccc2)cc1 the results were Autophagy mod active, b-catenin transl inactive, Tb hexokinase inactive and MT stabilizer inactive.
Screening CC(C)c1nc2sc3c(NCc4ccccc4)ncnc3c2c2c1COC(C)(C)C2 returned Autophagy mod active, Tb hexokinase inactive, Ins promoter up inactive and MT stabilizer inactive.
Cc1ccc(NC(=O)O/N=C/c2c(C)nn(C(C)(C)C)c2C)cc1Cl was read as b-catenin transl inactive, Tb hexokinase inactive and Ins promoter up inactive.
For Cc1ccc2nc(C)c(C(=O)NN=C3CCN(C)CC3)n2c1 the results were Autophagy mod inactive, b-catenin transl inactive, Tb hexokinase inactive, Ins promoter up inactive and MT stabilizer inactive.
COc1ccc(S(=O)(=O)Nc2cc(Cl)ccc2OC)cc1 was read as Autophagy mod inactive, b-catenin transl inactive, Tb hexokinase inactive, Ins promoter up inactive and MT stabilizer 24.
CNC(=O)CCC(=O)Nc1ccc(C)cc1 was read as Autophagy mod inactive, b-catenin transl inactive, Tb hexokinase inactive, Ins promoter up inactive and MT stabilizer inactive.
Nc1nc(SCC(=O)Nc2cc(C(F)(F)F)ccc2N2CCOCC2)n[nH]1 was read as Autophagy mod inactive, b-catenin transl inactive, Tb hexokinase inactive, Ins promoter up inactive and MT stabilizer inactive.
C(=C\c1ccco1)/C1=NN(c2ccccc2)C(c2ccco2)C1 (configuration not stated) was read as Autophagy mod inactive, b-catenin transl inactive, Tb hexokinase inactive, Ins promoter up inactive and MT stabilizer inactive.
COc1cccc(OCc2nc3ncc(Br)cc3[nH]2)c1 was read as Autophagy mod inactive, b-catenin transl inactive, Tb hexokinase inactive, Ins promoter up inactive and MT stabilizer 35.6.
`COc1ccccc1N1CCN(c2ncnc3c2oc2ccccc23)CC1` gave Autophagy mod inactive, b-catenin transl 74.0, Tb hexokinase inactive, Ins promoter up inactive and MT stabilizer 26.8.
[O-]/C(=C(\C(=S)NCCN1CCOCC1)[n+]1ccccc1)c1ccc(Cl)s1 was read as Autophagy mod inactive, b-catenin transl inactive, Tb hexokinase inactive, Ins promoter up inactive and MT stabilizer inactive.
For O=[N+]([O-])c1ccc(/C=C/C2=NN(c3ccccc3)C(c3ccco3)C2)o1 (configuration not stated) the results were Autophagy mod active, b-catenin transl inactive, Tb hexokinase inactive and MT stabilizer inactive.
Screening CC(C)(C)n1ncc2c(=O)n(CC(=O)NCc3ccccc3)cnc21 returned Autophagy mod inactive, b-catenin transl inactive, Tb hexokinase inactive and MT stabilizer 31.8.
Cc1ccc(S(=O)(=O)CC(=O)Nc2ccc(Cl)cn2)cc1 was read as Autophagy mod inactive, b-catenin transl inactive, Tb hexokinase inactive and MT stabilizer inactive.
C[n+]1cc(C(=O)N2CCCCC2)ccc1/C=C/c1c[nH]c2ccccc12 was read as Autophagy mod inactive, b-catenin transl inactive, Tb hexokinase inactive, Ins promoter up 4 and MT stabilizer inactive.
Screening Cc1ccc(/C=N/NC(=O)c2n[nH]c3c2CCCC3)cc1 returned b-catenin transl 57.9, Tb hexokinase inactive and Ins promoter up inactive.
For COc1ccc(/C=N/NC(=O)c2ccc(Br)cc2)cc1Cn1cc(Cl)cn1 the results were Autophagy mod inactive, b-catenin transl inactive, Tb hexokinase inactive, Ins promoter up inactive and MT stabilizer inactive.
For Cc1ccc(/C=N/NC(=O)C2CC(=O)N(c3ccccc3)C2)s1 (configuration not stated) the results were Autophagy mod inactive, b-catenin transl 57.1, Tb hexokinase inactive and MT stabilizer inactive.
Screening COc1ccc(/C=N/NC(=O)c2cccc(Br)c2)cc1Cn1cc(Cl)cn1 returned Autophagy mod inactive, Tb hexokinase inactive and MT stabilizer 41.
Screening CCN(CC)CCNC(=O)Cc1nn(Cc2ccccc2)c(=O)c2ccccc12 returned Autophagy mod inactive, b-catenin transl inactive, Tb hexokinase inactive, Ins promoter up inactive and MT stabilizer inactive.
Screening O=C1c2ccccc2C(=O)N1c1cccc(-c2nc3ccccc3o2)c1 returned Autophagy mod inactive, b-catenin transl inactive, Tb hexokinase inactive, Ins promoter up inactive and MT stabilizer inactive.
`CCOC(=O)c1sc(NC(=O)c2sccc2C)cc1C` gave Autophagy mod inactive, Tb hexokinase inactive, Ins promoter up 3.1 and MT stabilizer inactive.
For COC(=O)c1nc2ccc(N3CCOCC3)cc2c(C)c1C(=O)OC the results were Autophagy mod active, b-catenin transl inactive, Tb hexokinase inactive, Ins promoter up inactive and MT stabilizer inactive.
Screening COc1ccc(-c2c(C#N)c(N)nc3c2CCc2ccccc2-3)cc1OC returned Autophagy mod inactive, Tb hexokinase inactive and MT stabilizer 34.
For COc1cccc(-c2nc(-c3ccc4c(c3)NC(=O)CO4)cs2)c1 the results were Autophagy mod inactive, b-catenin transl inactive, Tb hexokinase inactive and MT stabilizer inactive.
Screening C=CCNC(=O)/C(=C\c1ccc(Br)cc1)NC(=O)c1ccccc1OC returned Autophagy mod inactive, b-catenin transl inactive, Tb hexokinase inactive, Ins promoter up 3.4 and MT stabilizer inactive.
For O=C(Nc1ccccc1)c1nn(-c2ccccc2)c(=O)cc1C(F)(F)F the results were Autophagy mod active, b-catenin transl inactive, Tb hexokinase inactive, Ins promoter up inactive and MT stabilizer 15.9.
`CC1(C)CC(=O)C2=C(C1)OC(N)=C(C#N)C2c1cn(-c2ccccc2)nc1-c1ccc(F)cc1` (configuration not stated) gave Autophagy mod active, b-catenin transl inactive, Tb hexokinase inactive, Ins promoter up inactive and MT stabilizer inactive.
O=C(O)CCC(=O)Nc1nnc(C(F)(F)F)s1 was read as Autophagy mod inactive, b-catenin transl inactive, Tb hexokinase inactive, Ins promoter up inactive and MT stabilizer inactive.
`O=C(NNc1nc2cc3c(cc2s1)OCCO3)c1ccccc1` gave Autophagy mod inactive, b-catenin transl inactive, Tb hexokinase inactive, Ins promoter up inactive and MT stabilizer inactive.
Screening O=c1[nH]c(CN2CCN(Cc3ccc4c(c3)OCO4)CC2)nc2sc3c(c12)CCC3 returned b-catenin transl inactive and Ins promoter up 3.55.
Screening Cc1nc([N+](=O)[O-])cn1Cc1cccc([N+](=O)[O-])c1 returned Autophagy mod inactive, b-catenin transl inactive, Tb hexokinase inactive, Ins promoter up inactive and MT stabilizer inactive.
